Assay results pooled from the literature.
Protocols differ between the studies behind these lines.
Target: Cannabinoid receptor 2 (CNR2, Homo sapiens, UniProt P34972)
Effect on: ligand displacement
Technique: radioligand

Compound	notes	Ki [nM]
Cc1nonc1Cn1nnc2c(N3CC[C@H](O)C3)nc(C(C)(C)C)nc21	cell membranes	11
CC1(C)C(C(=O)c2cn(CCCCCF)c3ccccc23)C1(C)C	cell membranes	2.13
CCOC(=O)C(CC)(CCCSCCOCCOCCOCCOCCNC(=O)OC(C)(C)C)NC(=O)c1ccc(C2CC2)c(Cc2ccc(F)cc2)n1 (stereo not drawn)	cell membranes	140
Cc1c(C(=O)Nc2ccc(F)nc2)nc(-c2ccc(Cl)cc2Cl)n1-c1ccc(OS(=O)(=O)CCC(F)(F)F)cc1	cell membranes	1.4
CCCCCc1cc(O)c2c(c1)OC(C)(C)[C@@H]1CC=C(C)[C@H](O)[C@@H]21	cell membranes	30
CCOC(=O)C(CC)(CCCSCCOCCOCCNc1ccc([N+](=O)[O-])c2nonc12)NC(=O)c1ccc(C2CC2)c(Cc2ccc(F)cc2)n1 (racemic)	cell membranes	22
CCCS(=O)(=O)Oc1ccc(-n2c(-c3ccc(Cl)cc3Cl)nc(C(=O)NN3CCCCC3)c2C)cc1	cell membranes	35
CCOC(=O)[C@H](CSC)NC(=O)c1ccc(C2CC2)c(Cc2ccc(F)cc2)n1	cell membranes	3.2
CCCCCn1c2ccccc2c2cc(C(=O)NCC3CCN(CC(=O)NC(C)(C)C)CC3)ccc21		> 5000
CCCCCc1cc(O)c2c(c1)OC(C)(C)c1cc(O)c(C)cc1-2	cell membranes	11
CCCCC/C=C\C/C=C\C/C=C\C/C=C\CCCC(=O)NCCCl	cell membranes	5200
CCCCCc1cc(O)c2c(c1)OC(C)(C)[C@@H]1CC[C@](C)(O)[C@@H](O)[C@@H]21	cell membranes	2140
CCOC(=O)C(CCCOC)NC(=O)c1ccc(C2CC2)c(Cc2ccc(F)cc2)n1 (stereo not drawn)	cell membranes	17
CCCCCc1cc2c(c(O)c1C(=O)O)C1C=C(C)CCC1C(C)(C)O2 (stereo not drawn)	cell membranes	1650
C=CCC(CC)(NC(=O)c1ccc(C2CC2)c(Cc2ccc(F)cc2)n1)C(=O)OCC (stereo not drawn)	cell membranes	0.8
